# Assay results taken from ChEMBL document CHEMBL5653631, “A Potent and Selective ULK1 Inhibitor Suppresses Autophagy and Sensitizes Cancer Cells to Nutrient Stress” (iScience, 2018).
# How the values were obtained:
# [1] = biological target: T1, Interleukin-1 receptor-associated kinase 4 (Homo sapiens) (UniProt Q9NWZ3); assay: Inhibition of human recombinant IRAK4 at 40 nM related to control ULK1
# T1 sequence (whole entry): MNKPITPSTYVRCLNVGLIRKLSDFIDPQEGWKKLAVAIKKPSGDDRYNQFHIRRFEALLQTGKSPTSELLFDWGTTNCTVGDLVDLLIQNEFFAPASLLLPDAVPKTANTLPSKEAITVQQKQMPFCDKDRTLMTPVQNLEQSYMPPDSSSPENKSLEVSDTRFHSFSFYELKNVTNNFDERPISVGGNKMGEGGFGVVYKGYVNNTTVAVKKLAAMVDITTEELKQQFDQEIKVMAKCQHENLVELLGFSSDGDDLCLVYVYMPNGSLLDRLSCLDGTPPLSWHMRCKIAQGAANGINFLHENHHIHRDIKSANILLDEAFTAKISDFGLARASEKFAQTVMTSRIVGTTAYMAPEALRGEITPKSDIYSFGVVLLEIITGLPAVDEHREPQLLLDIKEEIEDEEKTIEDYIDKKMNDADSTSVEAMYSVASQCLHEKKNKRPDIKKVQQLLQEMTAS
# [2] = biological target: Serine/threonine-protein kinase pim-3 (Homo sapiens) (UniProt Q86V86); assay: Inhibition of human recombinant PIM3 at 40 nM related to control ULK1
# [3] = biological target: T2, Serine/threonine-protein kinase Nek3 (Homo sapiens) (UniProt P51956); assay: Inhibition of human recombinant NEK3 at 15 nM in presence of ATP by radiometric assay relative to control
# T2 sequence (whole entry): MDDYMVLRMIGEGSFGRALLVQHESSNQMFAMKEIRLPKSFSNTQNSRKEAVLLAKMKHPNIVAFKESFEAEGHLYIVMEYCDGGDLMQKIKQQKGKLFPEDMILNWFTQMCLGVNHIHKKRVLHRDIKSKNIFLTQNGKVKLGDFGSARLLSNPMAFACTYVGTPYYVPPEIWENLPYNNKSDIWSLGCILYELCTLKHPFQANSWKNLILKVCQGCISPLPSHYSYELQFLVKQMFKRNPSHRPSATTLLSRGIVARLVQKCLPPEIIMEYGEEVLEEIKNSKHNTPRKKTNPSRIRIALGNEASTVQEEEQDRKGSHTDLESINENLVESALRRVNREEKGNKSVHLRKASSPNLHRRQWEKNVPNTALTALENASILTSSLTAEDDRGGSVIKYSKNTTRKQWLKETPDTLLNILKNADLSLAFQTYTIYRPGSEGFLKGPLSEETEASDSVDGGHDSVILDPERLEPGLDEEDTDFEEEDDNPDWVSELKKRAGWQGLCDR
# [4] = biological target: T3, G protein-coupled receptor kinase 3 (Homo sapiens) (UniProt P35626); assay: Inhibition of human recombinant BARK2 at 15 nM in presence of ATP by radiometric assay relative to control
# T3 sequence (whole entry): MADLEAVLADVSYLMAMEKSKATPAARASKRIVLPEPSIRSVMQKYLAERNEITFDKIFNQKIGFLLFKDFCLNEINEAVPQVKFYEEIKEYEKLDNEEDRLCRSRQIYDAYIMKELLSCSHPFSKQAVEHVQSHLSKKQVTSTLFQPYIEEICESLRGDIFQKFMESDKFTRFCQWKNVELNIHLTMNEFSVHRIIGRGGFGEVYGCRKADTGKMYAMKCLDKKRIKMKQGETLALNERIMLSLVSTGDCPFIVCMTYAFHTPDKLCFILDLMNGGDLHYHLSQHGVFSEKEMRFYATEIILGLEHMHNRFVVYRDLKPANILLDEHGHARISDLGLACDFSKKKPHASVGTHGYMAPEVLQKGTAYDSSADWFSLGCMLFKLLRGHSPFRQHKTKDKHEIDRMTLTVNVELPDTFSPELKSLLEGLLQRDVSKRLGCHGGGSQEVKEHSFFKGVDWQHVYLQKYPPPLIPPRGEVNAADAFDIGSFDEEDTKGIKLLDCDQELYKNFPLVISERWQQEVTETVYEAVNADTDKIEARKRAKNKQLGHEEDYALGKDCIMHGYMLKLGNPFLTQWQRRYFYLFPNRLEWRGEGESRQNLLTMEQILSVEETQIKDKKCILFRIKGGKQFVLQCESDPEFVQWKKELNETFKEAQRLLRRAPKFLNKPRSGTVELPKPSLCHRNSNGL
# Procedure, shortened: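 Part of a radiometric in vitro activity panel of 327 recombinant human kinases. Each kinase was tested in duplicate at one inhibitor concentration. Activity remaining was expressed as a percentage of the vehicle control, and percent inhibition was taken as 100 minus that value.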
# [5] = biological target: Epithelial discoidin domain-containing receptor 1 (Homo sapiens) (UniProt Q08345); assay: Inhibition of human recombinant DDR1 at 15 nM in presence of ATP by radiometric assay relative to control
# [6] = biological target: Ribosomal protein S6 kinase alpha-6 (Homo sapiens) (UniProt Q9UK32); assay: Inhibition of human recombinant RSK4 at 15 nM related to control ULK1
# [7] = biological target: T4, Mitogen-activated protein kinase kinase kinase kinase 2 (Homo sapiens) (UniProt Q12851); assay: Inhibition of human recombinant GCK at 500 nM related to control ULK1
# T4 sequence (whole entry): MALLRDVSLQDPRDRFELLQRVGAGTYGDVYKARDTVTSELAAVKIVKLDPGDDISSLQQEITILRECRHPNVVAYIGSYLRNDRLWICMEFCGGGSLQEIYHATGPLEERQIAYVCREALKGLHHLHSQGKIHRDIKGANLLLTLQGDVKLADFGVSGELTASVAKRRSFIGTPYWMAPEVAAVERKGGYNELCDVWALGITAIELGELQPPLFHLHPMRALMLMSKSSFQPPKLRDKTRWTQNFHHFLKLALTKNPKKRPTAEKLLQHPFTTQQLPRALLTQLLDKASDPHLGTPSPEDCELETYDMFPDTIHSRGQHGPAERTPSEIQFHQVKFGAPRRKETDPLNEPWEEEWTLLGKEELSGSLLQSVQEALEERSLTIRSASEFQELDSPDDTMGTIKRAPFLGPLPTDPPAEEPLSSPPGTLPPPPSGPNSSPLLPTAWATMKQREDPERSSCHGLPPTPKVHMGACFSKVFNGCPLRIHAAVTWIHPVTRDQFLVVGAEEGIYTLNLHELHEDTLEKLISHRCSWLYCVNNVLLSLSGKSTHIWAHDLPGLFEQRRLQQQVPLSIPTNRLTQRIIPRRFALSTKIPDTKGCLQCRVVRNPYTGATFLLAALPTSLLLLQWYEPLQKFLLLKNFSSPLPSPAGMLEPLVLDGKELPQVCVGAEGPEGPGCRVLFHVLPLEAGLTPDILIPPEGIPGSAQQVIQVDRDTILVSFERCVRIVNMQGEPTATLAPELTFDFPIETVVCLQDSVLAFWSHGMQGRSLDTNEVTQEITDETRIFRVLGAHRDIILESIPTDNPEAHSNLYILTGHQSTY
# [8] = biological target: Epithelial discoidin domain-containing receptor 1 (Homo sapiens) (UniProt Q08345); assay: Inhibition of human recombinant DDR1 at 500 nM in presence of ATP by radiometric assay relative to control
# Chain of Epithelial discoidin domain-containing receptor 1 (Homo sapiens) (Q08345 whole entry, the tested form may be a part): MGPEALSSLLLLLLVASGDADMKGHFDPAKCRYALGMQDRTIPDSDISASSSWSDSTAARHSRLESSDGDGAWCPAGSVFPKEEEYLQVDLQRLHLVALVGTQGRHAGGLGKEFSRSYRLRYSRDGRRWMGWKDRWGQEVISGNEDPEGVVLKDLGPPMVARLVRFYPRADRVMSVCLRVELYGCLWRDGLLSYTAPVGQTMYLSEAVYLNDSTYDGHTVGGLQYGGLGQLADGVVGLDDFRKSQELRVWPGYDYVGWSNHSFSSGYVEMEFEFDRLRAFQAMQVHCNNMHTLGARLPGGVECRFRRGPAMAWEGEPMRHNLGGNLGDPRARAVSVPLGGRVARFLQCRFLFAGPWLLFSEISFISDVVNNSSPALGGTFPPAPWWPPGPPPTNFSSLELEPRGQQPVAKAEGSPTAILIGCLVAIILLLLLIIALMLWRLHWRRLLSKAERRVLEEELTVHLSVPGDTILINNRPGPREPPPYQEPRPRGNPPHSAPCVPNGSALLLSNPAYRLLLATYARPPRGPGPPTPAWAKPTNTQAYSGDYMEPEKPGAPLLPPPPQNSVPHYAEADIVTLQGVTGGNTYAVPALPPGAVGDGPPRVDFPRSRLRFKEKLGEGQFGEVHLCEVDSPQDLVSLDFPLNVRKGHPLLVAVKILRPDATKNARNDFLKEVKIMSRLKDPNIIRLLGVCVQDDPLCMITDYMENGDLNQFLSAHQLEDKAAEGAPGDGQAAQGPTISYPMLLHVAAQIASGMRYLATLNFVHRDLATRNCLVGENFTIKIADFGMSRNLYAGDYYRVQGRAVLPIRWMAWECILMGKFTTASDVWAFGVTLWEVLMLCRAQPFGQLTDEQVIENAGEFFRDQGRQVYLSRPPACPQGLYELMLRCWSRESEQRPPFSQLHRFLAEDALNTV
# Chain of Ribosomal protein S6 kinase alpha-6 (Homo sapiens) (Q9UK32 whole entry): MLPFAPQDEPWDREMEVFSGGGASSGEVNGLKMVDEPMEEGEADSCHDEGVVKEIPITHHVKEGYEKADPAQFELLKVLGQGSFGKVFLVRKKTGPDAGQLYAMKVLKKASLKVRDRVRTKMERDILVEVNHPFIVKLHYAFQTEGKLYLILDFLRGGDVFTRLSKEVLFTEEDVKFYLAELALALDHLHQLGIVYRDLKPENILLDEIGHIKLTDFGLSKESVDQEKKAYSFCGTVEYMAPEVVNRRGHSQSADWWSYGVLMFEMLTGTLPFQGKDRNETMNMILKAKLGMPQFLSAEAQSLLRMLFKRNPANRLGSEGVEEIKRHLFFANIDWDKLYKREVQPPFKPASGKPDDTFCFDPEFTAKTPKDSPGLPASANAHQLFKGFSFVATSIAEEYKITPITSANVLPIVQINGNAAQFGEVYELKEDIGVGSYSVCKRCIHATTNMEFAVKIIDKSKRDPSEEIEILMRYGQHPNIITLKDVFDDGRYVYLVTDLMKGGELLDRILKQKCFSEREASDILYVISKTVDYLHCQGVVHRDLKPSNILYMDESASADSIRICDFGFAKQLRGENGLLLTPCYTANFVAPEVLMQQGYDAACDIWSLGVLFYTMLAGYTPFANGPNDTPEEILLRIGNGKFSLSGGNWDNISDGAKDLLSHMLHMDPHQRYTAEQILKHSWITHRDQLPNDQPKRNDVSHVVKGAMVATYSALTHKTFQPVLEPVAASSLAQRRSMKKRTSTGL
structure (smiles),measurement,setting,value
O=C(N[C@@H](C1CC1)C(F)(F)F)c1cc(-c2cnn3cc(-c4ccc(F)cc4)cnc23)cs1,fold change (FC),[1],0
same,fold change (FC),[2],0
CC(C)[C@H](NC(=O)c1cc(-c2cnn3cc(-c4ccc(OCCN5CCCCC5)cc4)cnc23)cs1)C(F)(F)F,inhibition,[3],1%
same,inhibition,[4],0%
same,inhibition,[5],78%
same,fold change (FC),[6],0
CNC(=O)c1ccccc1Oc1nc(Nc2cc(OC)c(OC)c(OC)c2)ncc1Br,fold change (FC),[7],0.45
same,inhibition,[8],47%
